By Kd is commonly meant the equilibrium constant for the complex coming apart.

The text below walks through data of ChEMBL document CHEMBL2396608, “Thiazolylaminomannosides as potent antiadhesives of type 1 piliated Escherichia coli isolated from Crohn's disease patients” (J Med Chem, 2013).

Calls of active or inactive are those of the source. The calls are words filed in the database; no cut-off is given here.

Experiment [1] concerns Escherichia coli. Nature of the experiment: Antiadhesive activity against type-1 piliated adherent-invasive Escherichia coli LF82 assessed as inhibition of guinea pig erythrocyte hemagglutination relative to heptylmannoside. The class given is functional. In outline: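 LF82 grown statically overnight in LB at 37 °C and washed three times in ice-cold PBS. Twofold compound dilutions, starting at 1 mM, made in 20 mM HEPES pH 7.4, 150 mM NaCl. Added 25 μL bacteria, then 50 μL guinea pig erythrocytes at 5%. Overnight on ice before read-out.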

Experiment [2] concerns the target Type 1 fimbrin D-mannose specific adhesin (Escherichia coli K-12) (UniProt P08191). Nature of the experiment: Binding affinity to Escherichia coli FimH assessed as decrease in RNaseB binding after 1 hr by competitive ELISA. Summed up: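 Wells coated with RNaseB in bicarbonate buffer pH 9.6, overnight at 4 °C. Blocked with 3% BSA in PBST, 2 h at 37 °C. Inhibitors in PBST plus FimH at 0.07 μM, 1 h at room temperature. Detection used rabbit anti-FimH (1:2500, 1 h), then HRP anti-rabbit (1:5000, 1 h), then TMB for 2–5 min in the dark, stopped with 1N H₂SO₄. Absorbance read at 450 nm.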

Experiment [3] concerns Escherichia coli. Nature of the experiment: Antiadhesive activity against type-1 piliated adherent-invasive Escherichia coli LF82 assessed as residual bacterial adhesion to human T84 cells overexpressing CEACAM6 at 1 uM incubated for 1 hr prior to infection measured after 3 hrs relative to control. The class given is functional. Summed up:
(§1)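 T84 cells seeded at 1.5 × 10⁵ cells/well and grown 48 h at 37 °C under 5% CO₂. Washed monolayers pretreated 1 h with inhibitor at final 0.1, 1, 10 or 100 μM (α-D-mannose 100–50000 μM), then infected 3 h with LB-grown LF82 at MOI 10 with inhibitor present. Cells lysed in 1% Triton X-100; CFU counted on LB agar. Residual adhesion given as % of untreated (means SEM).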

Experiment [4] deals with Escherichia coli. Nature of the experiment: Antiadhesive activity against type-1 piliated adherent-invasive Escherichia coli LF82 assessed as inhibition of bacterial adhesion to human T84 cells overexpressing CEACAM6 incubated for 1 hr prior to infection measured after 3 hrs. It counts as functional, organism-based. Summed up:
as §1

Experiment [5] addresses Type 1 fimbrin D-mannose specific adhesin (Escherichia coli K-12, UniProt P08191). Nature of the experiment: Binding affinity to Escherichia coli FimH assessed as dissociation constant by ITC analysis. In general terms: In ITC the heat of successive injections is recorded.
Experiment [6] deals with Escherichia coli. Nature of the experiment: Antiadhesive activity against type-1 piliated adherent-invasive Escherichia coli LF82 assessed as residual bacterial adhesion to human T84 cells overexpressing CEACAM6 at 10 uM incubated for 1 hr prior to infection measured after 3 hrs relative to control. The class given is functional. Summed up: as §1
In experiment [7] the test system is Escherichia coli. Nature of the experiment: Antiadhesive activity against type-1 piliated adherent-invasive Escherichia coli LF82 assessed as decrease in residual bacterial adhesion to colonic tissue isolated from FVB/N transgenic mouse expressing human CEACAM6 at 10 umol after 1 hr relative to control. It counts as functional. Summed up:
(§2)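 Colons from 10–12-week-old FVB/N CEABAC10 mice (human CEACAM6 transgenic; anesthetized, killed by cervical dislocation) split into four loops. Each loop was injected with 100 μL holding 2 × 10⁵ LF82 with or without inhibitor at 0.01, 0.1, 1 or 10 μmol, then held 1 h at 37 °C, 5% CO₂. Loops were opened, washed four times in PBS, homogenized and plated on LB agar with ampicillin 100 μg/mL and erythromycin 20 μg/mL. CFU normalized to untreated (100%); n = 5–8 mice, means SEM.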

The subject of experiment [8] is Escherichia coli. The experiment can be described thus: Antiadhesive activity against type-1 piliated adherent-invasive Escherichia coli LF82 assessed as residual bacterial adhesion to human T84 cells overexpressing CEACAM6 at 1000 uM incubated for 1 hr prior to infection measured after 3 hrs relative to control. The class given is functional. In outline: as §1

The test system of experiment [9] is Escherichia coli. The experiment can be described thus: Antiadhesive activity against type-1 piliated adherent-invasive Escherichia coli LF82 assessed as inhibition of bacterial adhesion to colonic tissue isolated from FVB/N transgenic mouse expressing human CEACAM6 after 1 hr. The class given is functional, organism-based. Summed up:
as §2

Experiment [10] relates to Escherichia coli. Nature of the experiment: Antiadhesive activity against type-1 piliated adherent-invasive Escherichia coli LF82 assessed as decrease in residual bacterial adhesion to colonic tissue isolated from FVB/N transgenic mouse expressing human CEACAM6 at 0.1 umol after 1 hr relative to control. It counts as functional. Summed up:
as §2

The subject of experiment [11] is Escherichia coli. Nature of the experiment: Ratio of compound activity to D-mannose activity for prevention of Escherichia coli LF82 adhesion to colonic tissue isolated from FVB/N transgenic mouse expressing human CEACAM6. The class given is functional.
For experiment [12], the system named is Escherichia coli. Nature of the experiment: Antiadhesive activity against type-1 piliated adherent-invasive Escherichia coli LF82 assessed as inhibition of bacterial adhesion to human T84 cells overexpressing CEACAM6 at 0.1 to 100 uM incubated for 1 hr prior to infection measured after 3 hrs relative to heptylmannoside. The class given is functional.
The test system of experiment [13] is Escherichia coli. Nature of the experiment: Antiadhesive activity against type-1 piliated adherent-invasive Escherichia coli LF82 assessed as residual bacterial adhesion to human T84 cells overexpressing CEACAM6 at 0.1 uM incubated for 1 hr prior to infection measured after 3 hrs relative to control. The class given is functional. Summed up:
as §1

Chain of Type 1 fimbrin D-mannose specific adhesin (Escherichia coli K-12) (P08191 whole entry): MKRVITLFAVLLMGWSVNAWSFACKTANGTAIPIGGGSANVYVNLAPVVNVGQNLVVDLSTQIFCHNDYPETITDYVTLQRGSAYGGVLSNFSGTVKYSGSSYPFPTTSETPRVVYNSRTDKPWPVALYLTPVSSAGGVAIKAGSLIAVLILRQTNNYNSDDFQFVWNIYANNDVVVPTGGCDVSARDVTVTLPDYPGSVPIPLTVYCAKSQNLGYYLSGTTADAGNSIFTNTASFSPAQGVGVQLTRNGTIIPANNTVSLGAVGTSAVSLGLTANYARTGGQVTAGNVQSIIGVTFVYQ
Chain of Type 1 fimbrin D-mannose specific adhesin (P08191 whole entry): as above

For the molecule `N#Cc1ccc(C(=O)c2cnc(N[C@H]3O[C@H](CO)[C@@H](O)[C@H](O)[C@@H]3O)s2)cc1`, in the experiment with Escherichia coli [1], the “fold change (FC)” value is recorded as 0.7. Also, the Activity result in experiment [2] was “Dose-dependent effect”.

Take `O=C(c1ccc([N+](=O)[O-])cc1)c1cnc(N[C@H]2O[C@H](CO)[C@@H](O)[C@H](O)[C@@H]2O)s1`: the “fold change (FC)” value in the experiment on Escherichia coli [1] was determined as 0.7. The Activity result in experiment [2] was “Dose-dependent effect”.

On to `CCCCCCCO[C@H]1O[C@H](CO)[C@@H](O)[C@H](O)[C@@H]1O`, for which, in the experiment with Escherichia coli [3], the result was inactive. Moreover, the inhibition entry in the experiment on Escherichia coli [4] is “Dose-dependent effect”. The Kd in experiment [5] came to 7 nM. For the same molecule, the Activity in the experiment on Escherichia coli [6] is reported as 52.4%.

Take `CC(C)(C)C(=O)c1cnc(N[C@H]2O[C@H](CO)[C@@H](O)[C@H](O)[C@@H]2O)s1`: in the experiment with Escherichia coli [1], the “fold change (FC)” value worked out at 0.9. The Activity result in experiment [2] was “Dose-dependent effect”.

On to `O=C(c1cccs1)c1cnc(N[C@H]2O[C@H](CO)[C@@H](O)[C@H](O)[C@@H]2O)s1`, for which the “fold change (FC)” value in the experiment on Escherichia coli [1] was 0.1. In experiment [2], the Activity entry was “Dose-dependent effect”.

Regarding `O=C(c1cnc(N[C@H]2O[C@H](CO)[C@@H](O)[C@H](O)[C@@H]2O)s1)C(F)(F)F`, in the experiment with Escherichia coli [1], the “fold change (FC)” value is 1.7. The Activity result in experiment [2] is “Dose-dependent effect”.

`OC[C@H]1O[C@H](O)[C@@H](O)[C@@H](O)[C@@H]1O`: the inhibition entry in the experiment on Escherichia coli [4] and in the experiment on Escherichia coli [9] was “Dose-dependent effect” throughout. The Activity in the experiment on Escherichia coli [7] is 41%; with Escherichia coli [8], 51.6%.

Regarding `Cc1ccc(C(=O)c2cnc(N[C@H]3O[C@H](CO)[C@@H](O)[C@H](O)[C@@H]3O)s2)cc1`, the “fold change (FC)” value in the experiment with Escherichia coli [1] was determined as 0.4. Moreover, the Activity entry in [2] was “Dose-dependent effect”.

`O=C(c1cnc(N[C@H]2O[C@H](CO)[C@@H](O)[C@H](O)[C@@H]2O)s1)C12CC3CC(CC(C3)C1)C2`: the “fold change (FC)” value with Escherichia coli [1] worked out at 0.3. For the same molecule, the Activity result in experiment [2] is “Dose-dependent effect”.

With `O=C(c1ccsc1)c1cnc(N[C@H]2O[C@H](CO)[C@@H](O)[C@H](O)[C@@H]2O)s1`, the “fold change (FC)” value in the experiment with Escherichia coli [1] amounted to 0.3. Also, in experiment [2], the Activity entry was “Dose-dependent effect”.

For `O=C(c1ccc2ccccc2c1)c1cnc(N[C@H]2O[C@H](CO)[C@@H](O)[C@H](O)[C@@H]2O)s1`, the “fold change (FC)” value in the experiment with Escherichia coli [1] is listed as 2.3. Also, the Activity entry in experiment [2] is “Dose-dependent effect”.

On to `CC(=O)c1cnc(N[C@H]2O[C@H](CO)[C@@H](O)[C@H](O)[C@@H]2O)s1`, for which the “fold change (FC)” value in the experiment on Escherichia coli [1] came to 1.4. Further, the inhibition result in the experiment with Escherichia coli [4] was “Dose-dependent effect”. In experiment [2], the Activity entry is “Dose-dependent effect”.

For `O=C(c1ccccc1)c1cnc(N[C@H]2O[C@H](CO)[C@@H](O)[C@H](O)[C@@H]2O)s1`, the “fold change (FC)” value in the experiment with Escherichia coli [1] is recorded as 0.4. For the same molecule, the Activity result in experiment [2] is “Dose-dependent effect”.

Consider `Cc1nc(-c2cnccn2)sc1C(=O)c1cnc(N[C@H]2O[C@H](CO)[C@@H](O)[C@H](O)[C@@H]2O)s1`, for which the Activity in the experiment on Escherichia coli [10] was 65%; with Escherichia coli [3], 14%; in experiment [2], “Dose-dependent effect”; in the experiment with Escherichia coli [13], 57.6%. Moreover, in the experiment with Escherichia coli [11], the Ratio is listed as 10. The “fold change (FC)” value in the experiment on Escherichia coli [1] came out at 0.2; with Escherichia coli [12] it was 0.01. In addition, the inhibition result with Escherichia coli [4] and with Escherichia coli [9] was “Dose-dependent effect” each time.
